Experimental data: ChEMBL document CHEMBL2203053, “DNA binding acridine-thiazolidinone agents affecting intracellular glutathione” (Bioorg Med Chem, 2012)

System: Nucleic Acid
Assay: Binding affinity to calf thymus DNA assessed as binding constant by spectrofluorimetry based McGhee von Hippel method
Type: nucleic-acid assay
Conditions: Bos taurus
In short: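 Fluorescence titration used compound at 26.7 µM in 0.01 M Tris buffer (pH 7.4, 24 °C). ctDNA was added stepwise from 0 to 32 µM bp at 2 µM intervals until spectra stopped changing. Excitation was 384 nm and emission was read at 410–470 nm. Binding constant K was derived by the McGhee–von Hippel method from Scatchard plot data.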

CN(C)c1ccc2cc3ccc(N(C)C)cc3nc2c1
K: 3.19 ×10⁵ /M
